# Experiments:
# Type in all cases: cell-based
# [1] = target: Histone-lysine N-methyltransferase EZH2 (Mus musculus) (UniProt Q61188); test: Inhibition of EZH2 in mouse B16-F1 migrating cells assessed as fold change in H3K27me3-dependent regulated Espnl-mRNA expression at 3 uM measured by […] analysis relative to control cells
# Outline: (§1)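 Confluent B16-F1 cells on fibronectin-coated plates were scratched at multiple sites, washed once with DMEM and left to migrate 3 h in growth medium (37 °C, 7% CO2); unscratched cells served as control. GSK343 (3 µM) was added 3 h before lysis. Poly A mRNA was sequenced (RNA-seq), with 5 replicates for untreated and 3 for treated cells. Differential expression was called by linear model with batch correction, at FDR <0.05 and fold change ≥1.3.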
# [2] = target: Histone-lysine N-methyltransferase EZH2 (Mus musculus) (UniProt Q61188); test: Inhibition of EZH2 in mouse B16-F1 migrating cells assessed as fold change in H3K27me3-independent regulated Ltbp1-mRNA expression at 3 uM measured by […] analysis relative to control cells; outline: as §1
# [3] = target: Histone-lysine N-methyltransferase EZH2 (Mus musculus) (UniProt Q61188); test: Inhibition of EZH2 in mouse B16-F1 migrating cells assessed as fold change in H3K27me3-independent regulated Eva1a-mRNA expression at 3 uM measured by ChIP-seq analysis relative to control cells; outline: as §1
# [4] = target: Histone-lysine N-methyltransferase EZH2 (Mus musculus) (UniProt Q61188); test: Inhibition of EZH2 in mouse B16-F1 migrating cells assessed as fold change in H3K27me3-independent regulated Ahnak-mRNA expression at 3 uM measured by […] analysis relative to control cells; outline: as §1
# [5] = target: Histone-lysine N-methyltransferase EZH2 (Mus musculus) (UniProt Q61188); test: Inhibition of EZH2 in mouse B16-F1 migrating cells assessed as fold change in H3K27me3-independent regulated Cep290-mRNA expression at 3 uM measured by […] analysis relative to control cells; outline: as §1
# [6] = target: Histone-lysine N-methyltransferase EZH2 (Mus musculus) (UniProt Q61188); test: Inhibition of EZH2 in mouse B16-F1 migrating cells assessed as fold change in H3K27me3-buffered regulated Slc39a14-mRNA expression at 3 uM measured by […] analysis relative to control cells; outline: as §1
# [7] = target: Histone-lysine N-methyltransferase EZH2 (Mus musculus) (UniProt Q61188); test: Inhibition of EZH2 in mouse B16-F1 migrating cells assessed as fold change in H3K27me3-buffered regulated Ctxn1-mRNA expression at 3 uM measured by ChIP-seq analysis relative to control cells
# Outline: (§2)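 Confluent B16-F1 cells on fibronectin-coated plates, cultured at 37 °C and 7% CO2, were scratched at multiple sites to induce migration. They were then held 3 h in growth medium containing 3 µM GSK343, with the inhibitor added 3 h before lysis. Unscratched cells served as controls. Poly A mRNA was analysed by RNA-seq (n=3 GSK343, n=5 controls). Linear models removed batch effects, and buffered genes were those altered only under GSK343 (FDR <0.05, fold change >1.3).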
# [8] = target: Histone-lysine N-methyltransferase EZH2 (Mus musculus) (UniProt Q61188); test: Inhibition of EZH2 in mouse B16-F1 migrating cells assessed as fold change in H3K27me3-buffered regulated Ptp4a1-mRNA expression at 3 uM measured by […] analysis relative to control cells; outline: as §2
# [9] = target: Histone-lysine N-methyltransferase EZH2 (Mus musculus) (UniProt Q61188); test: Inhibition of EZH2 in mouse B16-F1 migrating cells assessed as fold change in H3K27me3-buffered regulated Rbl1-mRNA expression at 3 uM measured by […] analysis relative to control cells; outline: as §2
# [10] = target: Histone-lysine N-methyltransferase EZH2 (Mus musculus) (UniProt Q61188); test: Inhibition of EZH2 in mouse B16-F1 migrating cells assessed as fold change in H3K27me3-buffered regulated Hdac10-mRNA expression at 3 uM measured by […] analysis relative to control cells; outline: as §2
# [11] = target: Histone-lysine N-methyltransferase EZH2 (Mus musculus) (UniProt Q61188); test: Inhibition of EZH2 in mouse B16-F1 migrating cells assessed as fold change in H3K27me3-buffered regulated Cmpk2-mRNA expression at 3 uM measured by ChIP-seq analysis relative to control cells; outline: as §2
# [12] = target: Histone-lysine N-methyltransferase EZH2 (Mus musculus) (UniProt Q61188); test: Inhibition of EZH2 in mouse B16-F1 migrating cells assessed as fold change in H3K27me3-buffered regulated Map3k1-mRNA expression at 3 uM measured by […] analysis relative to control cells; outline: as §2
# [13] = target: T1, RNA polymerase II (Mus musculus) (UniProt P08775+Q8CFI7+P97760+A0A3Q4L2S8+Q80UW8+P61219+P62488+Q923G2+P60898+O08740+Q63871+P62876); test: Inhibition of RNA polymerase II in mouse B16-F1 migrating cells assessed as fold change in Tk2-RNA stability at 0.1 mM measured by […] analysis relative to control cells
# [14] = target: T1, RNA polymerase II (Mus musculus); test: Inhibition of RNA polymerase II in mouse B16-F1 migrating cells assessed as fold change in Tmsb10-RNA stability at 0.1 mM measured by […] analysis relative to control cells
# [15] = target: T1, RNA polymerase II (Mus musculus); test: Inhibition of RNA polymerase II in mouse B16-F1 migrating cells assessed as fold change in Borcs8-RNA stability at 0.1 mM measured by […] analysis relative to control cells
# Outline: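 Mouse B16-F1 melanoma cells grown to confluence on fibronectin in DMEM/10% FCS at 37 °C, 7% CO2. Migration induced by multiple scratches and 3 h incubation; unscratched controls. DRB 0.1 mM added 3 h before lysis. RNA from poly A-selected mRNA was sequenced (RNA-seq, three replicates per DRB group). Fold change computed for DRB-treated migrating vs DRB-treated control cells; cutoffs fold change >1.3, FDR <0.05.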
# [16] = target: T1, RNA polymerase II (Mus musculus); test: Inhibition of RNA polymerase II in mouse B16-F1 migrating cells assessed as fold change in Uba52-RNA stability at 0.1 mM measured by […] analysis relative to control cells
# [17] = target: T1, RNA polymerase II (Mus musculus); test: Inhibition of RNA polymerase II in mouse B16-F1 migrating cells assessed as fold change in Samd14-RNA stability at 0.1 mM measured by […] analysis relative to control cells
# [18] = target: T1, RNA polymerase II (Mus musculus); test: Inhibition of RNA polymerase II in mouse B16-F1 migrating cells assessed as fold change in Rpl7-RNA stability at 0.1 mM measured by […] analysis relative to control cells
# [19] = target: T1, RNA polymerase II (Mus musculus); test: Inhibition of RNA polymerase II in mouse B16-F1 migrating cells assessed as fold change in Tbp-RNA stability at 0.1 mM measured by […] analysis relative to control cells
# [20] = target: T1, RNA polymerase II (Mus musculus); test: Inhibition of RNA polymerase II in mouse B16-F1 migrating cells assessed as fold change in Mbtd1-RNA stability at 0.1 mM measured by ChIP-seq analysis relative to control cells
# [21] = target: T1, RNA polymerase II (Mus musculus); test: Inhibition of RNA polymerase II in mouse B16-F1 migrating cells assessed as fold change in Repin1-RNA stability at 0.1 mM measured by […] analysis relative to control cells
# [22] = target: T1, RNA polymerase II (Mus musculus); test: Inhibition of RNA polymerase II in mouse B16-F1 migrating cells assessed as fold change in Rest-RNA stability at 0.1 mM measured by […] analysis relative to control cells
# [23] = target: T1, RNA polymerase II (Mus musculus); test: Inhibition of RNA polymerase II in mouse B16-F1 migrating cells assessed as fold change in Larp4-RNA stability at 0.1 mM measured by ChIP-seq analysis relative to control cells
# [24] = target: T1, RNA polymerase II (Mus musculus); test: Inhibition of RNA polymerase II in mouse B16-F1 migrating cells assessed as fold change in 2310030G06Rik-RNA stability at 0.1 mM measured by […] analysis relative to control cells
# Chain of Histone-lysine N-methyltransferase EZH2 (Mus musculus) (Q61188 whole entry): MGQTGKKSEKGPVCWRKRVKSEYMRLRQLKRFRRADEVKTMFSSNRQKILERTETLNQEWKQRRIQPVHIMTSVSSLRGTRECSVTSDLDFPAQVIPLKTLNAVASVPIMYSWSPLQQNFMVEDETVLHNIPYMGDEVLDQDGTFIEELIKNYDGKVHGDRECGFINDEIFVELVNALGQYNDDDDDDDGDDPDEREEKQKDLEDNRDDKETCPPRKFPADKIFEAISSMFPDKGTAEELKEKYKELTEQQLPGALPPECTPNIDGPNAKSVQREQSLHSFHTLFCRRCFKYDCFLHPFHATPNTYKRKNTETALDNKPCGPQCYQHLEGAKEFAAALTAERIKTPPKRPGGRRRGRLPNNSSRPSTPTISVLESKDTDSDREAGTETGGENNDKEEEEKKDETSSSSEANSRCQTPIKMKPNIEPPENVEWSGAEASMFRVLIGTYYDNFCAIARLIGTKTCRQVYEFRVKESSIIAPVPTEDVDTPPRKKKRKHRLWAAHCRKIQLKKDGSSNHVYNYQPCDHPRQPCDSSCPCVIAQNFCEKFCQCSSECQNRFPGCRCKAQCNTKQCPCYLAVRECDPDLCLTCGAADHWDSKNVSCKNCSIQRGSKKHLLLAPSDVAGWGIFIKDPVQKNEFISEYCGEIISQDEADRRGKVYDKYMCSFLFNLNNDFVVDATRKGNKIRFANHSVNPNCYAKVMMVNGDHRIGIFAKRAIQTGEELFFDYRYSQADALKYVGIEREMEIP
smiles,measurement,setting,value
CCCc1cc(C)[nH]c(=O)c1CNC(=O)c1cc(-c2ccnc(N3CCN(C)CC3)c2)cc2c1cnn2C(C)C,log2FC,[1],0.55
same,log2FC,[2],1.19
same,log2FC,[3],0.84
same,log2FC,[4],0.4
same,log2FC,[5],-0.62
same,log2FC,[6],0.46
same,log2FC,[7],0.43
same,log2FC,[8],0.38
same,log2FC,[9],-0.43
same,log2FC,[10],-0.44
same,log2FC,[11],-0.46
same,log2FC,[12],-0.53
OC[C@H]1O[C@@H](n2cnc3cc(Cl)c(Cl)cc32)[C@H](O)[C@@H]1O,log2FC,[13],0.79
same,log2FC,[14],0.62
same,log2FC,[15],0.57
same,log2FC,[16],0.49
same,log2FC,[17],0.46
same,log2FC,[18],0.41
same,log2FC,[19],-0.56
same,log2FC,[20],-0.62
same,log2FC,[21],-0.71
same,log2FC,[22],-0.79
same,log2FC,[23],-0.9
same,log2FC,[24],-0.91
